Laboratory results from ChEMBL document CHEMBL3596134 (J Med Chem, 2015).

What was measured:
[1] = AUC in guinea pig at 0.2 mg/kg, iv and 1 mg/kg, po administered as cassette dosing; assay type: ADME, organism-based, Cavia porcellus; conditions: in vivo
[2] = Oral bioavailability in guinea pig at 1 mg/kg administered as cassette dosing; assay type: ADME, organism-based, Cavia porcellus; conditions: in vivo
Outline: (§1)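 Guinea pig cassette dosing of five compounds per solution, 0.2 mg/kg iv and 1 mg/kg po. Vehicle wellsolve/H2O 5/95 with NaOH (1.2 equiv). Animals fasted before oral dosing; noncrossover design, n = 3. Plasma protein-precipitated with acetonitrile/ethanol (70/30) and assayed by negative-ion HPLC/MS/MS. Noncompartmental analysis; F from mean AUCs.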

[3] = Oral bioavailability in guinea pig at 10 mg/kg; assay type: ADME, organism-based, Cavia porcellus; conditions: in vivo
Outline: (§2)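 Single iv and oral dosing in rat, guinea pig or dog; iv and po given as solutions in wellsolve/H2O 1/9 with NaOH (2 equiv). Animals fasted before oral dosing; noncrossover design, n = 3. Plasma protein-precipitated with acetonitrile/ethanol (70/30) and assayed by HPLC/MS/MS with negative-ion ionization. Noncompartmental analysis; F from mean po AUC over mean iv AUC.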

[4] = Half life in rat at 1 mg/kg, iv; assay type: ADME, organism-based; conditions: in vivo; outline: as §2
[5] = Half life in guinea pig at 1 mg/kg, iv; assay type: ADME, organism-based, Cavia porcellus; conditions: in vivo; outline: as §2
[6] = Half life in dog at 1 mg/kg, iv; assay type: ADME, organism-based, Canis lupus familiaris; conditions: in vivo; outline: as §2
[7] = Clearance in rat at 1 mg/kg, iv; assay type: ADME, organism-based; conditions: in vivo; outline: as §2
[8] = Clearance in guinea pig at 1 mg/kg, iv; assay type: ADME, organism-based, Cavia porcellus; conditions: in vivo; outline: as §2
[9] = Clearance in dog at 1 mg/kg, iv; assay type: ADME, organism-based, Canis lupus familiaris; conditions: in vivo; outline: as §2
[10] = Volume of distribution at steady state in rat at 1 mg/kg, iv and 3 mg/kg, po; assay type: ADME, organism-based; conditions: in vivo, read-out: Vdss
Outline: (§3)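 Single iv and oral doses were given as solutions in wellsolve/H2O 1/9 with 2 equiv NaOH. Animals were fasted before oral dosing, in a noncrossover design with n = 3. Plasma was protein-precipitated with acetonitrile/ethanol 70/30 and analysed by HPLC/MS/MS (negative-ion Turbo IonSpray). Parameters were derived by noncompartmental analysis and reported as mean ± SD.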

[11] = Volume of distribution at steady state in guinea pig at 1 mg/kg, iv and 10 mg/kg, po; assay type: ADME, organism-based, Cavia porcellus; conditions: in vivo, read-out: Vdss
[12] = Volume of distribution at steady state in dog at 1 mg/kg, iv and 1 mg/kg, po; assay type: ADME, organism-based, Canis lupus familiaris; conditions: in vivo, read-out: Vdss; outline: as §3
[13] = AUC in rat at 3 mg/kg, po; assay type: ADME, organism-based; conditions: in vivo; outline: as §2
[14] = AUC in guinea pig at 10 mg/kg, po; assay type: ADME, organism-based, Cavia porcellus; conditions: in vivo; outline: as §2
[15] = (§4) AUC in dog at 1 mg/kg, po; assay type: ADME, organism-based, Canis lupus familiaris; conditions: in vivo; outline: as §2
[16] = Oral bioavailability in rat at 3 mg/kg; assay type: ADME, organism-based; conditions: in vivo; outline: as §2
[17] = Oral bioavailability in dog at 1 mg/kg; assay type: ADME, organism-based, Canis lupus familiaris; conditions: in vivo; outline: as §2
[18] = Drug uptake in lung of guinea pig measured over 24 hrs; assay type: ADME, tissue-based, Cavia porcellus; conditions: read-out: Drug uptake
Outline: (§5)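 Lungs homogenized in saline; homogenate digested in 2 mol/L NaOH at 60 °C for 3 h, then diluted 50-fold in PBS. Protein measured by BCA. Compound measured by negative-ion HPLC/MS/MS after ethanol precipitation and expressed as ng/g protein. Plasma and lung values given as mean with SD, n = 4.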

[19] = Plasma concentration in guinea pig measured over 24 hrs; assay type: ADME, Cavia porcellus; outline: as §5
[20] = Ratio of drug level in lung to plasma in guinea pig measured over 24 hrs; assay type: ADME, Cavia porcellus; conditions: lung and plasma
Outline: (§6)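 Guinea pigs were dosed orally. Lungs were homogenized in saline, digested in 2 mol/L NaOH at 60 °C for 3 h, diluted 50-fold in PBS, and assayed for protein by BCA. Drug in lung was quantified by HPLC/MS/MS (negative-ion) after ethanol precipitation and expressed as ng/g protein. Plasma was assayed after acetonitrile/ethanol precipitation. Kp is the lung:plasma concentration ratio.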

[21] = Stability of the compound in ambient light; assay type: physicochemical
[22] = Stability of the compound in H2SO4/DME/H2O at 50 degC measured for 24 hrs; assay type: physicochemical
Outline: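 Compound was held in 1 mol/L H2SO4 in DME/H2O at 50 °C for 24 h and checked for degradation.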

[23] = Stability of the compound in NaOH/DME/EtOH/H2O at 50 degC measured for 24 hrs; assay type: physicochemical
Outline: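 Compound was held in 1 mol/L NaOH in DME/EtOH/H2O at 50 °C for 24 h and checked for degradation.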

[24] = Oral bioavailability in rat at 10 mg/kg; assay type: ADME, organism-based; conditions: in vivo; outline: as §2
[25] = Oral bioavailability in guinea pig at 30 mg/kg; assay type: ADME, organism-based, Cavia porcellus; conditions: in vivo
[26] = test system: Canis familiaris; test: as §4; assay type: ADME, organism-based, Canis lupus familiaris; conditions: in vivo; outline: as §2
[27] = Half life in guinea pig at 0.2 mg/kg, iv administered as cassette dosing; assay type: ADME, organism-based, Cavia porcellus; conditions: in vivo; outline: as §1
[28] = Clearance in rat at 1 mg/kg, iv and 1 mg/kg, po; assay type: ADME, organism-based; conditions: in vivo; outline: as §2
[29] = Clearance in rat at 0.2 mg/kg, iv and 1 mg/kg, po administered as cassette dosing; assay type: ADME, organism-based; conditions: in vivo
[30] = Volume of distribution at steady state in rat at 1 mg/kg, iv and 1 mg/kg, po; assay type: ADME, organism-based; conditions: in vivo, read-out: Vdss; outline: as §3
[31] = Volume of distribution at steady state in rat at 0.2 mg/kg, iv and 1 mg/kg, po administered as cassette dosing; assay type: ADME, organism-based; conditions: in vivo, read-out: Vdss
[32] = Cmax in rat at 1 mg/kg, po; assay type: ADME, organism-based; design: dose 1 mg/kg, route oral; conditions: in vivo; outline: as §2
[33] = Cmax in guinea pig at 1 mg/kg, po administered as cassette dosing; assay type: ADME, organism-based, Cavia porcellus; design: dose 1 mg/kg, route oral; conditions: in vivo; outline: as §1
[34] = Cmax in dog at 1 mg/kg, po; assay type: ADME, organism-based, Canis lupus familiaris; design: dose 1 mg/kg, route oral; conditions: in vivo; outline: as §2
[35] = AUC in rat at 1 mg/kg, po; assay type: ADME, organism-based; conditions: in vivo; outline: as §2
[36] = AUC in guinea pig at 1 mg/kg, po administered as cassette dosing; assay type: ADME, organism-based, Cavia porcellus; conditions: in vivo
[37] = Oral bioavailability in rat at 1 mg/kg; assay type: ADME, organism-based; conditions: in vivo; outline: as §2
[38] = test system: Canis familiaris; test: Oral bioavailability in dog at 1 mg/kg administered as cassette dosing; assay type: ADME, organism-based, Canis lupus familiaris; conditions: in vivo
[39] = Plasma concentration in guinea pig at 0.3 mg/kg, po measured over 7 days; assay type: ADME, organism-based, Cavia porcellus; outline: as §5
[40] = Plasma concentration in guinea pig at 3 mg/kg, po measured over 7 days; assay type: ADME, organism-based, Cavia porcellus; outline: as §5
[41] = Drug uptake in lung of guinea pig at 0.3 mg/kg, po measured over 7 days; assay type: ADME, organism-based, Cavia porcellus; conditions: read-out: Drug uptake; outline: as §5
[42] = Drug uptake in lung of guinea pig at 3 mg/kg, po measured over 7 days; assay type: ADME, organism-based, Cavia porcellus; conditions: read-out: Drug uptake; outline: as §5
[43] = Ratio of drug level in lung to plasma in guinea pig at 3 mg/kg, po measured over 7 days; assay type: ADME, organism-based, Cavia porcellus; conditions: lung and plasma; outline: as §6
[44] = Ratio of drug level in lung to plasma in guinea pig at 0.3 mg/kg, po measured over 7 days; assay type: ADME, organism-based, Cavia porcellus; conditions: lung and plasma; outline: as §6

## Cc1c(Cl)cccc1CCCCOc1ccc(C#Cc2ccc(F)c3c(CCCC(=O)O)c(C)n(CCCC(=O)O)c23)cc1
[1]
  AUC: 3400 ng·h/mL
[2]
  bioavailability: 52%

## Cc1c(Cl)cccc1CCCCOc1ccc(/C=C/c2cccc3c(CCCC(=O)O)c(C)n(CC(=O)O)c23)cc1
[3]
  bioavailability: 11%
[4]
  half-life: 534 min
[5]
  half-life: 318 min
[6]
  half-life: 282 min
[7]
  clearance: 1.1 mL/min/kg
[8]
  clearance: 1.8 mL/min/kg
[9]
  clearance: 5.5 mL/min/kg
[10]
  Vd: 0.3 L/kg
[11]
  Vd: 0.23 L/kg
[12]
  Vd: 0.38 L/kg
[13]
  AUC: 39000 ng·h/mL
[14]
  AUC: 10000 ng·h/mL
[15]
  AUC: 650 ng·h/mL
[16]
  bioavailability: 56%
[17]
  bioavailability: 21%
[18]
  concentration at 24 h: 253 ng/g
[19]
  concentration at 24 h: 16 ng/mL
[20]
  Kp at 24 h: 15
[21]
  Stability: Unstable

## O=C(O)CCCn1cc(CC(=O)O)c2c(/C=C/c3ccc(OCCCCOc4ccccc4)cc3)cccc21
[3]
  bioavailability: 26%

## Cc1c(Cl)cccc1CCCCOc1ccc(C#Cc2cccc3c(CCCC(=O)O)c(C)n(CCCC(=O)O)c23)cc1
[1]
  AUC: 10500 ng·h/mL
[2]
  bioavailability: 66%
[22]
  Stability: Stable
[23]
  Stability: Stable
[21]
  Stability: Stable

## O=C(O)CCCc1cn(CC(=O)O)c2c(/C=C/c3ccc(OCCCCOc4ccccc4)cc3)cccc12
[3]
  bioavailability: 12%
[24]
  bioavailability: 66%

## O=C(O)CCCN1CC(C(=O)O)Oc2c(NC(=O)c3ccc(OCCCCc4ccccc4)cc3)cccc21 (stereo not drawn)
[25]
  bioavailability: 2.8%

## Cc1c(F)cccc1CCCCOc1ccc(C#Cc2ccc(F)c3c(CCCC(=O)O)c(C)n(CCCC(=O)O)c23)cc1
[4]
  half-life: 576 min
[6]
  half-life: 456 min
[12]
  Vd: 0.14 L/kg
[26]
  AUC: 28.2 µg·h/mL
[2]
  bioavailability: 56%
[27]
  half-life: 426 min
[28]
  clearance: 0.68 mL/min/kg
[29]
  clearance: 1.1 mL/min/kg
[30]
  Vd: 0.24 L/kg
[31]
  Vd: 0.31 L/kg
[32]
  Cmax: 1190 ng/mL
[33]
  Cmax: 1010 ng/mL
[34]
  Cmax: 3690 ng/mL
[35]
  AUC: 9330 ng·h/mL
[36]
  AUC: 8510 ng·h/mL
[37]
  bioavailability: 35%
[38]
  F: 51%
[39]
  concentration at 168 h: 8.7 ng/mL
[40]
  concentration at 168 h: 83 ng/mL
[41]
  concentration at 168 h: 267 ng/g
[42]
  concentration at 168 h: 573 ng/g
[43]
  Kp at 168 h: 8
[44]
  Kp at 168 h: 30
